Experimental data: paper PMC6334763 (Archives of biochemistry and biophysics, 2018)
Like-named read-outs stand apart in the source and are kept apart here. Each block holds one molecule with its values, some of them ahead of it.

Key:
[1] = target: T1, Bm-iAANAT3 (Bombyx mori, UniProt D7EZJ9); assay: Steady-state kinetic characterization with Ellman's reagent; assay type: biochemical; conditions: for kcat: 300 mM Tris pH 8.0
[2] = target: T1, Bm-iAANAT3; conditions: cited from earlier work
[3] = target: T1, Bm-iAANAT3; assay: Activity-based substrate screening; assay type: biochemical; conditions: rate of CoA-SH release above enzyme-independent acyl-CoA hydrolysis
Method in brief: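 Enzyme: Bm-iAANAT3 expressed from pET28a in E. coli BL-21(DE3), induced with 1.0 mM IPTG for 4 h at 37°C, and Ni-chelate purified. Acetyl-CoA or oleoyl-CoA at 500 μM was tested separately against pooled amines, each at 20 mM or 60 mM, in 300 mM Tris pH 8.0 with 150 μM DTNB. Initial rates came from CoA release at 412 nm (ε₄₁₂ = 13,600 M⁻¹ cm⁻¹), minus background thioester hydrolysis.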

[4] = target: T2, E27A mutant of Bm-iAANAT3 (Bombyx mori, UniProt D7EZJ9, E27A); assay: Steady-state kinetic constants of the E27A mutant; assay type: biochemical; conditions: E27A mutant compared with wild-type Bm-iAANAT3
T2 sequence (D7EZJ9 1-213 E27A): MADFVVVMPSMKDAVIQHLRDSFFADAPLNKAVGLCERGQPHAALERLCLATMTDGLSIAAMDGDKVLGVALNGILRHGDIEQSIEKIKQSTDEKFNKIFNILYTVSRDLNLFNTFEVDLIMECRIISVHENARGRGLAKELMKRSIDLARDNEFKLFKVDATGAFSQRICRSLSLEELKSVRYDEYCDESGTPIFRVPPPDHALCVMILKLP

[5] = target: T1, Bm-iAANAT3; assay: Dead-end and product inhibition analysis; assay type: biochemical; conditions: for inhibition pattern vs. acetyl-CoA: acetyl-CoA varied, tryptamine fixed; for inhibition pattern vs. tryptamine: tryptamine varied, acetyl-CoA fixed
Method in brief: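 Same Ni-purified Bm-iAANAT3. Initial velocities were measured at several fixed inhibitor levels: oleoyl-CoA at 0, 250 and 500 nM; tyrosol at 0, 150 and 300 μM. In one series, tryptamine was held at 100 μM while acetyl-CoA was varied at 10, 25, 50 and 100 μM. In the other, acetyl-CoA was held at 100 μM while tryptamine was varied at 50, 100, 150 and 300 μM.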

[6] = substrate: NCCc1c[nH]c2ccccc12; assay: Steady-state kinetic constants of the E27A mutant; assay type: biochemical, Bombyx mori; conditions: other: E27A mutant; named substrate varied; pH 8.0
[7] = substrate: CC(=O)SCCNC(=O)CCNC(=O)[C@H](O)C(C)(C)COP(=O)(O)OP(=O)(O)OC[C@H]1O[C@@H](n2cnc3c(N)ncnc32)[C@H](O)[C@@H]1OP(=O)(O)O; assay: Steady-state kinetic constants of the E27A mutant; assay type: biochemical, Bombyx mori; conditions: other: E27A mutant; named substrate varied; pH 8.0
[8] = acyl-CoA substrate varied, 8.0 mM tryptamine, 22°C
[9] = binding to free Bm-iAANAT3, ITC and/or NMR
[10] = amine substrate varied, 500 μM acetyl-CoA, 22°C
[11] = amine substrate varied, 500 μM acetyl-CoA, 22°C, 300 mM Tris pH 8.0, 150 μM DTNB

kcat [1, 8]: 1.3 ± 0.01 s⁻¹
Molecule: CCCCCC(=O)SCCNC(=O)CCNC(=O)C(O)C(C)(C)COP(=O)(O)OP(=O)(O)OC[C@H]1O[C@@H](n2cnc3c(N)ncnc32)[C@H](O)[C@@H]1OP(=O)(O)O (stereo partly shown) [hexanoyl-CoA]

kcat [1, 8]: 64 ± 0.7 s⁻¹
Molecule: CC(=O)SCCNC(=O)CCNC(=O)[C@H](O)C(C)(C)COP(=O)(O)OP(=O)(O)OC[C@H]1O[C@@H](n2cnc3c(N)ncnc32)[C@H](O)[C@@H]1OP(=O)(O)O [acetyl-CoA]
Kd [2, 9]: 0.7 µM

kcat [1, 10]: 33 ± 0.68 s⁻¹ | Km [1, 11]: 1.7 ± 0.098 mM | Km ([1]; amine substrate, as given in the text in mM, 500 μM acetyl-CoA): 1.7 ± 0.1 mM
Molecule: NCCc1c[nH]cn1 [Histamine]

substrate activity as acyl-CoA donor [3]: is a substrate | kcat [1, 8]: 13 ± 1.5 s⁻¹ | fold lower (kcat/Km) than (kcat/Km) of decanoyl-CoA ([1]; acyl-CoA substrates, 8.0 mM tryptamine): ~ 6 fold
Molecule: CC(C)(COP(=O)(O)OP(=O)(O)OC[C@H]1O[C@@H](n2cnc3c(N)ncnc32)[C@H](O)[C@@H]1OP(=O)(O)O)[C@@H](O)C(=O)NCCC(=O)NCCSC(=O)CC(=O)O [malonyl-CoA]

Molecule: CC(C)(COP(=O)(O)OP(=O)(O)OC[C@H]1O[C@@H](n2cnc3c(N)ncnc32)[C@H](O)[C@@H]1OP(=O)(O)O)[C@@H](O)C(=O)NCCC(=O)NCCS [CoA-SH]
Kd [2, 9]: 30 ± 1 µM

kcat [1, 8]: 0.05 ± 0.004 s⁻¹
Molecule: CCCCCCCCCC(=O)SCCNC(=O)CCNC(=O)[C@H](O)C(C)(C)COP(=O)(O)OP(=O)(O)OC[C@H]1O[C@@H](n2cnc3c(N)ncnc32)[C@H](O)[C@@H]1OP(=O)(O)O [decanoyl-CoA]

Molecule: NCCc1c[nH]c2ccccc12 [Tryptamine]
fold increase in Km, E27A mutant vs wild-type [4]: 100 fold | Kd [2, 9]: 220 ± 8 µM

kcat [1, 10]: 5.3 ± 0.07 s⁻¹ | Km [1, 11]: 0.14 ± 0.0086 mM
Molecule: NC[C@H](O)c1ccc(O)c(O)c1 [Norepinephrine]

Molecule: CCCC(=O)SCCNC(=O)CCNC(=O)[C@H](O)C(C)(C)COP(=O)(O)OP(=O)(O)OC[C@H]1O[C@@H](n2cnc3c(N)ncnc32)[C@H](O)[C@@H]1OP(=O)(O)O [Butyryl, buytryl-CoA]
kcat [1, 8]: 4.0 ± 0.04 s⁻¹

kcat [1, 10]: 27 ± 0.6 s⁻¹ | Km [1, 11]: 0.063 ± 0.0067 mM
Molecule: NCCc1ccc(O)cc1 [Tyramine]

Molecule: CC(=O)NCCc1c[nH]c2ccccc12 [N-acetyltryptamine]
inhibition pattern vs. acetyl-CoA [5]: competitive | inhibition pattern vs. tryptamine [5]: noncompetitive | effect of added CoA-SH on binding ([2]; addition of CoA-SH): not affected | effect of added acetyl-CoA on binding ([2]; addition of acetyl-CoA): eliminated | Kd [2, 9]: 12 ± 3 µM

kcat [1, 8]: 0.36 ± 0.005 s⁻¹
Molecule: CCCCCCCC(=O)SCCNC(=O)CCNC(=O)[C@H](O)C(C)(C)COP(=O)(O)OP(=O)(O)OC[C@H]1O[C@@H](n2cnc3c(N)ncnc32)[C@H](O)[C@@H]1OP(=O)(O)O [octanoyl-CoA]

Molecule: OCCc1c[nH]c2ccccc12 [tryptophol]
Kd [2, 9]: 230 ± 12 µM | Kd ([2]; in the presence of acetyl-CoA): 50 ± 2 µM

kcat [1, 10]: 55 ± 1.1 s⁻¹ | Km [1, 11]: 0.33 ± 0.023 mM
Molecule: NCCc1ccc(O)c(O)c1 [Dopamine]

substrate activity as acyl-CoA donor [3]: no initial velocity increase | inhibition pattern vs. acetyl-CoA [5]: competitive | Ki ([5]; read-out: Ki,s, competitive vs. acetyl-CoA (varied), tryptamine fixed at 100 μM): 0.22 ± 0.02 µM | inhibition pattern vs. tryptamine [5]: noncompetitive
Molecule: CCCCCCCC/C=C\CCCCCCCC(=O)SCCNC(=O)CCNC(=O)[C@H](O)C(C)(C)COP(=O)(O)OP(=O)(O)OC[C@H]1O[C@@H](n2cnc3c(N)ncnc32)[C@H](O)[C@@H]1OP(=O)(O)O [oleoyl-CoA]

Ki ([5]; Ki,i, uncompetitive vs. acetyl-CoA (varied), tryptamine fixed at 100 μM): 230 ± 10 µM | Ki ([5]; Ki,s, competitive vs. tryptamine (varied), acetyl-CoA fixed at 100 μM): 90 ± 10 µM | inhibition pattern vs. acetyl-CoA [5]: uncompetitive | inhibition pattern vs. tryptamine [5]: competitive
Molecule: OCCc1ccc(O)cc1 [tyrosol]

B1: E27A mutant of Bm-iAANAT3 (Bombyx mori; E27A) (protein)
chain: MADFVVVMPSMKDAVIQHLRDSFFADAPLNKAVGLCERGQPHAALERLCLATMTDGLSIAAMDGDKVLGVALNGILRHGDIEQSIEKIKQSTDEKFNKIFNILYTVSRDLNLFNTFEVDLIMECRIISVHENARGRGLAKELMKRSIDLARDNEFKLFKVDATGAFSQRICRSLSLEELKSVRYDEYCDESGTPIFRVPPPDHALCVMILKLP
Km [6]: 9.4 ± 0.99 mM | kcat [6]: 8.0 ± 0.3 × 10 s^−1 | Km [7]: 20 ± 2.2 µM | kcat [7]: 4.0 ± 0.09 × 10^−2 s^−1
